This is an account of results in ChEMBL document CHEMBL1142269, “Imidazo[4,5-c]quinolines as inhibitors of the PI3K/PKB-pathway” (Bioorg Med Chem Lett, 2008).

The target of assay [1] is Phosphatidylinositol 4,5-bisphosphate 3-kinase catalytic subunit alpha isoform (Homo sapiens, UniProt P42336). Briefly: Inhibition of PI3K p110alpha.
The target of assay [2] is Phosphatidylinositol 4,5-bisphosphate 3-kinase catalytic subunit gamma isoform (Homo sapiens, UniProt P48736). Briefly: Inhibition of PI3K p110gamma.
Sequence of Phosphatidylinositol 4,5-bisphosphate 3-kinase catalytic subunit gamma isoform (P48736 whole entry, canonical isoform): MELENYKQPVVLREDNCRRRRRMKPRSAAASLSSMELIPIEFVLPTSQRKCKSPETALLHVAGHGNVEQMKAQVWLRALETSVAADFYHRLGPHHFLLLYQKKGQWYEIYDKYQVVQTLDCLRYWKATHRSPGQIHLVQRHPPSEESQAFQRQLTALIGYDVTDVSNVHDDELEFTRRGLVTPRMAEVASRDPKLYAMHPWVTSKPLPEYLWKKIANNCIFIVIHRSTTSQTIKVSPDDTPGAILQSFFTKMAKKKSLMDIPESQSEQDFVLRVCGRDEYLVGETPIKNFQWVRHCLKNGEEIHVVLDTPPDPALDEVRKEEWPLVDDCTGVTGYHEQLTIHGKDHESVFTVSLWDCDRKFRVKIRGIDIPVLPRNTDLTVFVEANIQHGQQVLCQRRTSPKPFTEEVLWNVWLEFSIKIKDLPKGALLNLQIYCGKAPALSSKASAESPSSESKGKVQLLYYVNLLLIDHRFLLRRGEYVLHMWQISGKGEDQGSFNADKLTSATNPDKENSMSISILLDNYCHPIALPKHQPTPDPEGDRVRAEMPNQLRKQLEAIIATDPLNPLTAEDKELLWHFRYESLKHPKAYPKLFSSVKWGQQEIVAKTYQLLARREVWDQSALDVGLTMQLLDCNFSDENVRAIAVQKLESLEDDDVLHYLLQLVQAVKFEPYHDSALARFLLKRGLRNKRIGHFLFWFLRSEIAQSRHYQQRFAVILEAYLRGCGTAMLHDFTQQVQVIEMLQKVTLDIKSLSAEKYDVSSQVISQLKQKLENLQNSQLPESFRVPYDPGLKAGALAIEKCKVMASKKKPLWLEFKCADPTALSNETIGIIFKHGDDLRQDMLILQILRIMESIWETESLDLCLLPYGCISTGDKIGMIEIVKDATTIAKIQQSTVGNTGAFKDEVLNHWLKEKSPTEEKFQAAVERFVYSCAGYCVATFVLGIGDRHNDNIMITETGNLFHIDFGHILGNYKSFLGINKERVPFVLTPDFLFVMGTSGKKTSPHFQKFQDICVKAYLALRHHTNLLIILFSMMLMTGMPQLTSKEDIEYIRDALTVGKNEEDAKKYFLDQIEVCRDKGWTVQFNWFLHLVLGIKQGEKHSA
The nature of assay [3]: Antiproliferative activity against human U87MG cells. Format: functional, cell-based, U-87MG ATCC. The settings on record: U-87 MG. The method in brief: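 Antiproliferation run in vitro on U87MG cells; potency expressed as EC50.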
Assay [4] in a line: Antitumor activity in athymic mouse bearing human PC3M tumor assessed as reduction of tumor growth at 50 mg/kg, po bid after 15 days. Format: functional, PC-3M. Also noted: scale not given: the % may be the effect or the level left. A digest of the protocol:
(§1)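 PC3M tumour-bearing mice, compound formulated in NMP/PEG300, given orally twice per day at 50 or 75 mg/kg. Tumour volume read on day 15. T/C = mean difference of treated group ÷ mean difference of vehicle-treated control group × 100.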

Assay [5] has as its target T1, Phosphatidylinositol 4,5-bisphosphate 3-kinase catalytic subunit delta isoform (Homo sapiens, UniProt O00329).
T1 sequence (O00329 whole entry): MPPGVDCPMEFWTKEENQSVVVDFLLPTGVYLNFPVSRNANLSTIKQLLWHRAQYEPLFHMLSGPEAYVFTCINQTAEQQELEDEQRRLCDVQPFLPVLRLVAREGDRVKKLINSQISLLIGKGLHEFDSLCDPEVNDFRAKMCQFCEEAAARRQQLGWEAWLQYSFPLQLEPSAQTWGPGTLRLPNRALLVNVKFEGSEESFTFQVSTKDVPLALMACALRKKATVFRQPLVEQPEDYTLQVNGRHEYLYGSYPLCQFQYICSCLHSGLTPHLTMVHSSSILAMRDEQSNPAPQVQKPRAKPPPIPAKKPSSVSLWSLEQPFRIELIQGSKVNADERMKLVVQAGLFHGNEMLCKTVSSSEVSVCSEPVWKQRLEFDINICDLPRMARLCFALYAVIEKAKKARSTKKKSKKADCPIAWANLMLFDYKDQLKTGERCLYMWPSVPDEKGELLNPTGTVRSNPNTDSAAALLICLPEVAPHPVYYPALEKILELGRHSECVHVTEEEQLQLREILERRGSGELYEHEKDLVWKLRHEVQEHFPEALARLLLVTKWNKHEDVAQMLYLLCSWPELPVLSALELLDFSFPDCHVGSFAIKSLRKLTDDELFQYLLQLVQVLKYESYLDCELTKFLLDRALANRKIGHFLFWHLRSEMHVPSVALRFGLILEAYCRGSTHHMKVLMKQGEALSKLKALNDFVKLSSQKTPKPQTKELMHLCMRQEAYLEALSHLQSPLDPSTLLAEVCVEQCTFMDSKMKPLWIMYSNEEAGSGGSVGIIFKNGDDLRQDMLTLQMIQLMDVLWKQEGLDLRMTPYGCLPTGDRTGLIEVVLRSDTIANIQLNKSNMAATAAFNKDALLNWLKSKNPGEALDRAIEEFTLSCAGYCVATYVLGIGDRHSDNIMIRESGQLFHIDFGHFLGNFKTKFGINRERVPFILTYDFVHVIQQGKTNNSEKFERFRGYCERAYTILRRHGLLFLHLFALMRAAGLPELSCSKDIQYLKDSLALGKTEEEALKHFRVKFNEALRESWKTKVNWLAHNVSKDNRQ
Briefly: Inhibition of PI3K p110delta.

The target of assay [6] is Phosphatidylinositol 4,5-bisphosphate 3-kinase catalytic subunit beta isoform (Homo sapiens, UniProt P42338). In words: Inhibition of PI3K p110beta.
Sequence of Phosphatidylinositol 4,5-bisphosphate 3-kinase catalytic subunit beta isoform (P42338 whole entry, canonical isoform): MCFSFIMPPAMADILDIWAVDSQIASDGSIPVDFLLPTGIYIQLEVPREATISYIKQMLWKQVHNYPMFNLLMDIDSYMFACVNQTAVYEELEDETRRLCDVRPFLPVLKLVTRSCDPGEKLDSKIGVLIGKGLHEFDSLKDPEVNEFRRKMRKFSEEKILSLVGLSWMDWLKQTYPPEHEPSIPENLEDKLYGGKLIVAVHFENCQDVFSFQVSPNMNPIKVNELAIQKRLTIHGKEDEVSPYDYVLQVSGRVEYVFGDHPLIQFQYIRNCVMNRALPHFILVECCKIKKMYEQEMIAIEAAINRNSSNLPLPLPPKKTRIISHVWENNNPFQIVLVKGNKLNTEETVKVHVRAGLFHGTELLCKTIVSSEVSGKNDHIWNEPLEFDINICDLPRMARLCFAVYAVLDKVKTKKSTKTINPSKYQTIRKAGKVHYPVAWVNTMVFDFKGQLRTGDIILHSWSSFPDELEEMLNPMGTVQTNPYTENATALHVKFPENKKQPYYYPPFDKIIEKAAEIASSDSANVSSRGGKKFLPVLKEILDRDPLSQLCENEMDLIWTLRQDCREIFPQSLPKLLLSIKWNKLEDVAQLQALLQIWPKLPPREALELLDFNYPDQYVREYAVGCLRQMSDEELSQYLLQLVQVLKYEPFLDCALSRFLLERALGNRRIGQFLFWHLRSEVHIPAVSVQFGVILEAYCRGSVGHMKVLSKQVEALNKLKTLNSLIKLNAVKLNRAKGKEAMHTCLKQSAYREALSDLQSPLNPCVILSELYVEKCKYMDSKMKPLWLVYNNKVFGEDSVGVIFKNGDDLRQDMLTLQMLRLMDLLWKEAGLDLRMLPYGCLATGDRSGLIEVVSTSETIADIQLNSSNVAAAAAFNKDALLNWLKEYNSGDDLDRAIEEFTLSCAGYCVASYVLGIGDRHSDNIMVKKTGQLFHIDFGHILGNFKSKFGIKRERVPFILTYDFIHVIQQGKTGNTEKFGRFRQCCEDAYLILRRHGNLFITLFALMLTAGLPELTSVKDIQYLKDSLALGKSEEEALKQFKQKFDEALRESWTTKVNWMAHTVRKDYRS
The target of assay [7] is T2, 3-phosphoinositide-dependent protein kinase 1 (Homo sapiens, UniProt O15530).
T2 sequence (O15530 whole entry): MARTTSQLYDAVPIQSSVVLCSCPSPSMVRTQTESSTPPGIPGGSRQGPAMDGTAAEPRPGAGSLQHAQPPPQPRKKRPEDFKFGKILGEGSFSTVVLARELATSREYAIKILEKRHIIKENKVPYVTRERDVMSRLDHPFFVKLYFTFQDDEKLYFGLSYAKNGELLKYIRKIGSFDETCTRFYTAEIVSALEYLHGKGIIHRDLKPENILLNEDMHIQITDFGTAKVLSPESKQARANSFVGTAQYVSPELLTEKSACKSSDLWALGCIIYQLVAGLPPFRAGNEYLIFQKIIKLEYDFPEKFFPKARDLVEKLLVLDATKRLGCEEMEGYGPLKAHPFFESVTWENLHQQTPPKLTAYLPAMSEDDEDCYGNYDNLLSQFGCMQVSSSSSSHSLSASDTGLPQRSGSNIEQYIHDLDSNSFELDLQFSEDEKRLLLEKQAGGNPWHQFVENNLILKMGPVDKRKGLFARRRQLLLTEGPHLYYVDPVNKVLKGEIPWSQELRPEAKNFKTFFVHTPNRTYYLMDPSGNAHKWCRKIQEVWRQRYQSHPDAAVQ
In words: Inhibition of PDK1. A digest of the protocol: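 Biochemical PDK1 enzymatic activity assay at 10 µM ATP; IC50 determined.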

Assay [8] is described as follows: Antitumor activity in athymic mouse bearing human PC3M tumor assessed as reduction of tumor growth at 75 mg/kg, po bid after 15 days. Format: functional, PC-3M. Also noted: scale not given: the % may be the effect or the level left. The method in brief: as §1
Assay [9] in a line: Inhibition of PKA at 10 uM.
For assay [10], the target named is RAC-alpha serine/threonine-protein kinase (Homo sapiens) (UniProt P31749). In words: Inhibition of PKB at 10 uM.
Sequence of RAC-alpha serine/threonine-protein kinase (Homo sapiens) (P31749 whole entry): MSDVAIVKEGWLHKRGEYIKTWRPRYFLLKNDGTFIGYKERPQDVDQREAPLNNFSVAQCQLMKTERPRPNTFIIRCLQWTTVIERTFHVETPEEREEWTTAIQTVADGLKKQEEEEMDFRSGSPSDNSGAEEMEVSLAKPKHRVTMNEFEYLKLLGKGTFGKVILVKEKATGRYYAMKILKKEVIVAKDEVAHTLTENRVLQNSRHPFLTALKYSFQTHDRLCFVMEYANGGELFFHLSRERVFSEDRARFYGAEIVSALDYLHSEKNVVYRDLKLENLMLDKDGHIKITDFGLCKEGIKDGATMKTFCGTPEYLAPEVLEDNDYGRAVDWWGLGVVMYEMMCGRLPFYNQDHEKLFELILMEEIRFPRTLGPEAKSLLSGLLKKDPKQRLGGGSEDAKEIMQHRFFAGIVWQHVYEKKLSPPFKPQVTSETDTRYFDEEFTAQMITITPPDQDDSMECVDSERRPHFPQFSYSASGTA
A short description of assay [11]: Antitumor activity in mouse bearing human PC3M tumor assessed as reduction of tumor growth at 60 mg/kg, po bid after 27 days. Format: functional, PC-3M. Also noted: scale not given: the % may be the effect or the level left. A digest of the protocol: (§2)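 PC3M tumour-bearing mice, oral dosing twice per day at 50 or 60 mg/kg in NMP/PEG300 vehicle. T/C taken on day 27 as mean difference of treated group over mean difference of vehicle control, ×100. Significance by one-way ANOVA followed by post hoc Dunnett's test versus control.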

A short description of assay [12]: Antitumor activity in mouse bearing human PC3M tumor assessed as reduction of tumor growth at 50 mg/kg, po bid after 27 days. Format: functional, PC-3M. Also noted: scale not given: the % may be the effect or the level left. The method in brief:
as §2

Sequence of Phosphatidylinositol 4,5-bisphosphate 3-kinase catalytic subunit alpha isoform (P42336 whole entry, canonical isoform): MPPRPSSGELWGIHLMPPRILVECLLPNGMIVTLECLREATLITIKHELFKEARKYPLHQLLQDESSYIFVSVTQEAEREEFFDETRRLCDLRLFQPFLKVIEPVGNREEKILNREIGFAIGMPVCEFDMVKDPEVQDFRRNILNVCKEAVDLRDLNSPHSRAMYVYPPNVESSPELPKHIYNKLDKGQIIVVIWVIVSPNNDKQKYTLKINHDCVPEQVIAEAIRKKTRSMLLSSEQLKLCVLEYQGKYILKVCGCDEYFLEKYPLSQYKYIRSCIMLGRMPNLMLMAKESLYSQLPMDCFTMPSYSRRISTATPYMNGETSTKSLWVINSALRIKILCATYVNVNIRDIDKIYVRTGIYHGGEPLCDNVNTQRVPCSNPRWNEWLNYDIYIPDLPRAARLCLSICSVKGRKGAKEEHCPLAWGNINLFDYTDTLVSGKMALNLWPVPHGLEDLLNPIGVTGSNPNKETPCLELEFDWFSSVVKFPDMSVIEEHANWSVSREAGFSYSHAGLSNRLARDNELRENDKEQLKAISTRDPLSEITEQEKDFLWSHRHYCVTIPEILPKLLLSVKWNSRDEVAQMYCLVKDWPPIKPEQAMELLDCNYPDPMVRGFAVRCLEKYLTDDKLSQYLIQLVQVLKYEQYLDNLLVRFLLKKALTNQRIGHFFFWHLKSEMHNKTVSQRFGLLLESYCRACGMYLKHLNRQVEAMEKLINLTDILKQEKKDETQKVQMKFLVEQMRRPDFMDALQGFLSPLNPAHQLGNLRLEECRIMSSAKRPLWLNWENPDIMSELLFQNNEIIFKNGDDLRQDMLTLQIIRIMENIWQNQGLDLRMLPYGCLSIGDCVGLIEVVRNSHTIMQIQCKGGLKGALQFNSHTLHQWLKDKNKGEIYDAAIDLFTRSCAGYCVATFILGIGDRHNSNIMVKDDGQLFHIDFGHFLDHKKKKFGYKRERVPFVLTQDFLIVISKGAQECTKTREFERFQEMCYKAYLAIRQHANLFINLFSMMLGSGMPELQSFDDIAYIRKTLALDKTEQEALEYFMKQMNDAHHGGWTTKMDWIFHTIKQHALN

Regarding `Cc1nc2cnc3ccc(C#Cc4cccnc4)cc3c2n1-c1ccc(C(C)C#N)cc1` (stereo not given), the IC50 in assay [1] was determined as 0.056 µM; in assay [2] it was 0.117 µM; in [5], 0.035 µM; in assay [6], 0.446 µM; in assay [7], 0.245 µM. In assay [3], this molecule displayed an EC50 of 0.143 µM. Also, the Activity in [4] is recorded as 85%; in assay [8], 50%.
On to `N#CCc1ccc(-n2cnc3cnc4ccc(C#Cc5cccnc5)cc4c32)cc1`, for which the IC50 was determined as 0.064 µM in assay [1]; 0.067 µM in assay [2]; 0.098 µM in assay [5]; 0.432 µM in assay [6]; 0.034 µM in assay [7]. Moreover, the inhibition in assay [9] was 24%; in assay [10] it was 0%. Further, it took 0.416 µM to reach a half-maximal effect in [3] (EC50).
For `CCc1nc2cnc3ccc(C#Cc4cccnc4)cc3c2n1-c1ccc(CC#N)cc1`, the concentration for a half-maximal effect (EC50) in [3] worked out at 0.4 µM. In assay [7], this molecule displayed a concentration for half-maximal inhibition (IC50) of 0.327 µM.
`Cn1c(=O)n(-c2ccc(C(C)(C)C#N)cc2)c2c3cc(C#Cc4cccnc4)ccc3ncc21`: the Activity in [11] is given as 9%; in assay [12], 31%. The IC50 in assay [1] is 0.072 µM; in assay [2], 0.382 µM; in assay [5], 0.201 µM; in [6], 2.34 µM; in [7], > 25 µM. Also, in assay [3], it took 0.013 µM to reach a half-maximal effect (EC50).
The molecule `CC(C)(C#N)c1ccc(-n2cnc3cnc4ccc(C#Cc5cccnc5)cc4c32)cc1` yielded an EC50 in [3] of 0.446 µM. The molecule further had a 50% inhibitory concentration (IC50) in [7] of 0.15 µM.
The like results for `Cc1nc2cnc3ccc(C#Cc4cccnc4)cc3c2n1-c1ccc(CC#N)cc1` were, in that order, 0.275 µM and 0.11 µM.

As usually defined, the IC50 is the concentration that inhibits the measured activity by half. Usually EC50 stands for the concentration giving half of the maximal effect. What is called inhibition is how much of the control response was suppressed.
